The record followed here is ChEMBL document CHEMBL1148730, “Design of noncompetitive interleukin-8 inhibitors acting on CXCR1 and CXCR2” (J Med Chem, 2007).

Assay [1] can be described thus: Inhibition of CXCL8-induced cell migration in human PMN cells 0.1 uM chemotaxis assay. The format is functional. Summed up:
(§1)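 Human PMNs from normal-donor buffy coats (dextran sedimentation, hypotonic lysis; 95% purity, >95% viability). Cells at 1.5-3 × 10⁶/mL preincubated 15 min at 37 °C with vehicle or compound, then seeded in triplicate in the upper well of a 48-well micro-chemotaxis chamber. Lower well held CXCL8 1 nM or CXCL1 10 nM. Chamber ran 45 min at 37 °C in 5% CO₂; filters were fixed and stained, and five 100× fields per well were counted.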

Assay [2] deals with L1.2. Briefly: Inhibition of CXCL8-induced cell migration in L1.2 cells expressing wild type CXCR1 at up to 1000 nM by chemotaxis assay. The class given is functional, cell-based. Particulars: Mus musculus. Summed up:
(§2)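 Mouse L1.2 lymphoma cells were transiently electroporated with wild-type or Ile43Val human CXCR1, with expression checked by flow cytometry at 48 h. Cells were kept overnight in 5 mM sodium butyrate, resuspended at 10⁷/mL, and pretreated 30 min at 37 °C with compound (1-1000 nM). Migration to 10 nM CXCL8, with compound in both chambers, ran 4 h at 37 °C through 5 µm Transwells. Cells were counted in a Bürker chamber and expressed as % of migration without compound, from ≥3 independent experiments.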

The subject of assay [3] is L1.2. Description: Inhibition of CXCL8-induced cell migration in L1.2 cells expressing CXCR1 by chemotaxis assay. Particulars: Mus musculus. The class given is functional, cell-based. The procedure, abridged: as §2
Assay [4] concerns L1.2. Briefly: Inhibition of CXCL8-induced cell migration in L1.2 cells expressing Ile43Val CXCR1 mutant by chemotaxis assay. The class given is functional, cell-based. Particulars: Mus musculus. The procedure, abridged: as §2
The test system of assay [5] is L1.2. Briefly: Inhibition of CXCL8-induced cell migration in L1.2 cells expressing wild type CXCR1 at 0.1 uM by chemotaxis assay. The format is functional. Particulars: Mus musculus. Summed up: as §2
Assay [6] is described as follows: Inhibition of CXCL8-induced cell migration in human PMN cells at 0.01 uM by chemotaxis assay. The class given is functional. The procedure, abridged: as §1
Assay [7] is described as follows: Inhibition of CXCL1-induced cell migration in human PMN cells at 0.01 uM by chemotaxis assay. The class given is functional. Summed up: as §1
Another assay relates to Macrophage. Briefly: Inhibition of the LPS-induced PGE2 production in human macrophages at 10 uM. The format is functional.

Active and inactive are the calls of the source. The rule behind the calls is not given here.

With `CCC(C)c1cccc(C(C)C(=O)O)c1` (stereo not drawn), the Inhibition in assay [1] is reported as 50%.
On to `CC(C)Cc1ccc([C@@H](C)C(=O)NS(C)(=O)=O)cc1` [REPARIXIN], for which the result in the assay with L1.2 [2] was Active. For the same compound, the IC50 was 5.6 nM in the assay on L1.2 [3] and 80 nM in the assay with L1.2 [4]. This compound also gave an inhibition at 0.1 µM in the assay with L1.2 [5] of 80%.
`C[C@@H](C(=O)O)c1ccc(OS(=O)(=O)C(F)(F)F)cc1`: the inhibition at 0.01 µM in assay [6] was 68%; in assay [7], 65%. Further, 10 µM produced 17% inhibition with Macrophage.
